Source: ChEMBL document CHEMBL4270642, “Boronic ester-linked macrocyclic lipopeptides as serine protease inhibitors targeting Escherichia coli type I signal peptidase” (Eur J Med Chem, 2018)
≈ marks a conversion by molar mass, not a printed value. Square brackets hold non-standard residues; d marks the D form. Peptide text beside a SMILES is read from it. * marks the point of attachment. Benzoyl(4-(4-hexylphenyl)) = CCCCCCc1ccc(-c2ccc(C(=O)*)cc2)cc1; X1 = C[C@H](N*)B1OC2C[C@@H]3C[C@@H](C3(C)C)[C@]2(C)O1; Orn = NCCC[C@H](N)C(=O)O

Tests used:
Escherichia coli [1] = experiment: Antibacterial activity against Escherichia coli ATCC 25922 after 16 to 20 hrs by broth microdilution method; format: functional
How it was run: (§1)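 Broth microdilution in cation-adjusted Mueller-Hinton II per EUCAST/CLSI; two-fold compound series 64 down to 0.25 µg/mL final. Inoculum from fresh colonies (non-selective agar, 18-24 h, 35 ± 2 °C), adjusted to 0.5 McFarland, diluted to about 5 × 10^5 CFU/mL final. Static incubation 16-20 h at 35 ± 2 °C; MIC read visually as complete growth inhibition against medium-only wells.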

Staphylococcus aureus = experiment: Antibacterial activity against Staphylococcus aureus ATCC 29213 after 16 to 20 hrs by broth microdilution method; format: functional; how it was run: as §1
Escherichia coli [2] = experiment: Antibacterial activity against tolC deficient Escherichia coli CH3130 after 16 to 20 hrs by broth microdilution method; format: functional; how it was run: as §1
[3] = target: Signal peptidase I (Escherichia coli K-12) (UniProt P00803); experiment: Inhibition of Escherichia coli type 1 signal peptidase lepB assessed as residual activity at 0.625 uM preincubated for 10 mins followed by Dabcyl-VGGTATAYGAFSRPGLE-(EDANS)-OH substrate addition measured after 2 hrs by FRET based assay (reference value: 100%)
How it was run: (§2)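 EcLepB (about 50 nM estimated) preincubated 10 min with compound. Reaction started with Dabcyl/EDANS FRET peptide at 8 µM final (Km 20 µM). Fluorescence followed continuously at 535 nm, 22 °C, for 2 h. Cleavage rates plotted against inhibitor concentration; IC50 from non-linear regression of sigmoidal dose-response curves.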

[4] = target: Signal peptidase I (Escherichia coli K-12) (UniProt P00803); experiment: Inhibition of Escherichia coli type 1 signal peptidase lepB assessed as residual activity at 0.3125 uM preincubated for 10 mins followed by Dabcyl-VGGTATAYGAFSRPGLE-(EDANS)-OH substrate addition measured after 2 hrs by FRET based assay (reference value: 100%); how it was run: as §2
[5] = target: Signal peptidase I (Escherichia coli K-12) (UniProt P00803); experiment: Inhibition of Escherichia coli type 1 signal peptidase lepB assessed as residual activity at 0.0049 uM preincubated for 10 mins followed by Dabcyl-VGGTATAYGAFSRPGLE-(EDANS)-OH substrate addition measured after 2 hrs by FRET based assay (reference value: 100%); how it was run: as §2
Klebsiella pneumoniae = experiment: Antibacterial activity against Klebsiella pneumoniae ATCC 13883 after 16 to 20 hrs by broth microdilution method; format: functional; how it was run: as §1
[6] = target: Signal peptidase I (Escherichia coli K-12) (UniProt P00803); experiment: Inhibition of Escherichia coli type 1 signal peptidase lepB assessed as residual activity at 0.0006 uM preincubated for 10 mins followed by Dabcyl-VGGTATAYGAFSRPGLE-(EDANS)-OH substrate addition measured after 2 hrs by FRET based assay (reference value: 100%); how it was run: as §2
[7] = target: Signal peptidase I (Escherichia coli K-12) (UniProt P00803); experiment: Inhibition of Escherichia coli type 1 signal peptidase lepB assessed as residual activity at 0.0012 uM preincubated for 10 mins followed by Dabcyl-VGGTATAYGAFSRPGLE-(EDANS)-OH substrate addition measured after 2 hrs by FRET based assay (reference value: 100%); how it was run: as §2
[8] = target: Signal peptidase I (Escherichia coli K-12) (UniProt P00803); experiment: Inhibition of Escherichia coli type 1 signal peptidase lepB assessed as residual activity at 0.1563 uM preincubated for 10 mins followed by Dabcyl-VGGTATAYGAFSRPGLE-(EDANS)-OH substrate addition measured after 2 hrs by FRET based assay (reference value: 100%); how it was run: as §2
Pseudomonas aeruginosa [9] = experiment: Antibacterial activity against efflux defective Pseudomonas aeruginosa PAO750 after 16 to 20 hrs by broth microdilution method; format: functional; how it was run: as §1
HepG2 = experiment: Cytotoxicity against human HepG2 cells after 72 hrs by FMSA; format: cell-based; conditions: HepG2, 72 h
How it was run: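 HepG2 (ATCC) grown in EMEM with 10% FBS, pen/strep, 2 mM L-glutamine, used up to 20 passages. Seeded at 1000 cells/well, cultured overnight, then dosed acoustically from DMSO stocks. Eight two-fold dilutions in duplicate from top 64 or 32 µM; 72 h at 37 °C, 5% CO2. Fluorescein diacetate hydrolysis read at ex 485/em 530 nm; IC50 by non-linear regression.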

[10] = target: Signal peptidase I (Escherichia coli K-12) (UniProt P00803); experiment: Inhibition of Escherichia coli type 1 signal peptidase lepB assessed as residual activity at 0.0195 uM preincubated for 10 mins followed by Dabcyl-VGGTATAYGAFSRPGLE-(EDANS)-OH substrate addition measured after 2 hrs by FRET based assay (reference value: 100%); how it was run: as §2
[11] = target: Signal peptidase I (Escherichia coli K-12) (UniProt P00803); experiment: Inhibition of Escherichia coli type 1 signal peptidase lepB assessed as residual activity at 1.25 uM preincubated for 10 mins followed by Dabcyl-VGGTATAYGAFSRPGLE-(EDANS)-OH substrate addition measured after 2 hrs by FRET based assay (reference value: 100%); how it was run: as §2
[12] = target: Signal peptidase I (Escherichia coli K-12) (UniProt P00803); experiment: Inhibition of Escherichia coli type 1 signal peptidase lepB assessed as residual activity at 10 uM preincubated for 10 mins followed by Dabcyl-VGGTATAYGAFSRPGLE-(EDANS)-OH substrate addition measured after 2 hrs by FRET based assay (reference value: 100%); how it was run: as §2
[13] = target: Signal peptidase I (Escherichia coli K-12) (UniProt P00803); experiment: Inhibition of Escherichia coli type 1 signal peptidase lepB assessed as residual activity at 0.0098 uM preincubated for 10 mins followed by Dabcyl-VGGTATAYGAFSRPGLE-(EDANS)-OH substrate addition measured after 2 hrs by FRET based assay (reference value: 100%); how it was run: as §2
Acinetobacter baumannii = experiment: Antibacterial activity against Acinetobacter baumannii ATCC 19606 after 16 to 20 hrs by broth microdilution method; format: functional; conditions: ATCC 19606 = CIP 70.34 = JCM 6841; how it was run: as §1
[14] = Hemolytic activity in human RBC at 100 uM after 45 mins by spectrophotometric method relative to control; format: ADME, cell-based, Erythrocyte; conditions: red blood cells (erythrocytes), read-out: Activity
How it was run: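 Heparinized human blood; red cells washed three times in Tyrode buffer pH 7.4. Compound at 100 µM final with 1% DMSO and 50% RBC, shaken (250 rpm) 45 min at 37 °C. Cells pelleted (1000 × g, 10 min); supernatant haemoglobin at 540 nm. Percent lysis relative to buffer-only and 2% Triton X-100 controls.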

[15] = target: Signal peptidase I (Escherichia coli K-12) (UniProt P00803); experiment: Inhibition of Escherichia coli type 1 signal peptidase lepB assessed as residual activity at 0.0781 uM preincubated for 10 mins followed by Dabcyl-VGGTATAYGAFSRPGLE-(EDANS)-OH substrate addition measured after 2 hrs by FRET based assay (reference value: 100%); how it was run: as §2
Signal peptidase I = Signal peptidase I (Escherichia coli K-12, UniProt P00803); experiment: Inhibition of Escherichia coli type 1 signal peptidase lepB preincubated for 10 mins followed by Dabcyl-VGGTATAYGAFSRPGLE-(EDANS)-OH substrate addition measured after 2 hrs by FRET based assay; how it was run: as §2
[16] = target: Signal peptidase I (Escherichia coli K-12) (UniProt P00803); experiment: Inhibition of Escherichia coli type 1 signal peptidase lepB assessed as residual activity at 2.5 uM preincubated for 10 mins followed by Dabcyl-VGGTATAYGAFSRPGLE-(EDANS)-OH substrate addition measured after 2 hrs by FRET based assay (reference value: 100%); how it was run: as §2
Pseudomonas aeruginosa [17] = experiment: Antibacterial activity against Pseudomonas aeruginosa PAO1 after 16 to 20 hrs by broth microdilution method; format: functional; how it was run: as §1
[18] = target: Signal peptidase I (Escherichia coli K-12) (UniProt P00803); experiment: Inhibition of Escherichia coli type 1 signal peptidase lepB assessed as residual activity at 0.0024 uM preincubated for 10 mins followed by Dabcyl-VGGTATAYGAFSRPGLE-(EDANS)-OH substrate addition measured after 2 hrs by FRET based assay (reference value: 100%); how it was run: as §2
[19] = target: Signal peptidase I (Escherichia coli K-12) (UniProt P00803); experiment: Inhibition of Escherichia coli type 1 signal peptidase lepB assessed as residual activity at 0.0391 uM preincubated for 10 mins followed by Dabcyl-VGGTATAYGAFSRPGLE-(EDANS)-OH substrate addition measured after 2 hrs by FRET based assay (reference value: 100%); how it was run: as §2
Escherichia coli [20] = experiment: Antibacterial activity against Escherichia coli D22 CGSG 5163 harboring Ips mutant after 16 to 20 hrs by broth microdilution method; format: functional
How it was run: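 Broth microdilution in cation-adjusted Mueller-Hinton II broth, following EUCAST and CLSI guidelines. Two-fold series at final concentrations 64 down to 0.25 µg/mL, with medium-only and growth controls. Inoculum from fresh colonies (18-24 h, 35 °C ± 2 °C) adjusted to 0.5 McFarland, final ≈5 × 10^5 CFU/mL. Plates incubated unshaken 16-20 h at 35 °C ± 2 °C. MIC read visually as complete inhibition of growth.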

[21] = target: Signal peptidase I (Escherichia coli K-12) (UniProt P00803); experiment: Inhibition of Escherichia coli type 1 signal peptidase lepB assessed as residual activity at 5 uM preincubated for 10 mins followed by Dabcyl-VGGTATAYGAFSRPGLE-(EDANS)-OH substrate addition measured after 2 hrs by FRET based assay (reference value: 100%); how it was run: as §2

Chain of Signal peptidase I (Escherichia coli K-12) (P00803 whole entry): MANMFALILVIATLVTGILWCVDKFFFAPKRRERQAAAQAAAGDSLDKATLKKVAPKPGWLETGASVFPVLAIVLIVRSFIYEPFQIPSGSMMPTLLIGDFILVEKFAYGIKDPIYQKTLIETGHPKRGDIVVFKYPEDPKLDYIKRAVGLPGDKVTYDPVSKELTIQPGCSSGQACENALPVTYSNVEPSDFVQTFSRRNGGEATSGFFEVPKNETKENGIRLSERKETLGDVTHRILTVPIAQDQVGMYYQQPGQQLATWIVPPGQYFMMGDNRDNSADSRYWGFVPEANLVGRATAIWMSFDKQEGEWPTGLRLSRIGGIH
Chain of Signal peptidase I (P00803 whole entry): as above

Row | Structure (SMILES) | MIC (Escherichia coli [1]) [µg/mL] | MIC (Staphylococcus aureus) [µg/mL] | MIC (Escherichia coli [2]) [µg/mL] | Activity [3] [%] | Activity [4] [%] | Activity [5] [%] | MIC (Klebsiella pneumoniae) [µg/mL] | Activity [6] [%] | Activity [7] [%] | Activity [8] [%] | MIC (Pseudomonas aeruginosa [9]) [µg/mL] | IC50 (HepG2) [µM] | Activity [10] [%] | Activity [11] [%] | Activity [12] [%] | Activity [13] [%] | MIC (Acinetobacter baumannii) [µg/mL] | hemolysis at 0.75 h, 100 µM [14] [%] | Activity [15] [%] | IC50 (Signal peptidase I) [µM] | also measured
1 | CCCCCCc1ccc(-c2ccc(C(=O)N[C@@H](CCCN)C(=O)N[C@H](C(=O)N[C@@H](C)C(=O)N[C@H]3Cc4cn(nn4)CCN4C[C@@H]5OB(O[C@@H]5C4)[C@H](C)NC3=O)[C@@H](C)O)cc2)cc1 | 64 (≈ 73.5 µM) | 32 (≈ 36.7 µM) | 16 (≈ 18.4 µM) | 36.3 | 38.8 | 77 | 64 (≈ 73.5 µM) | 97.3 | 80.6 | 47.2 | > 64 | 9.5 | 71.3 | 32.9 | 17.8 | 77.9 | 32 (≈ 36.7 µM) | 10.1 | 61.4 | 0.104 | Activity [16]: 29.8%; MIC (Pseudomonas aeruginosa [17]): > 64 µg/mL; Activity [18]: 79.9%; Activity [19]: 63.8%; MIC (Escherichia coli [20]): 32 µg/mL (≈ 36.7 µM); Activity [21]: 26.7%
2 | CCCCCCc1ccc(-c2ccc(C(=O)N[C@@H](CCCN)C(=O)N[C@H](C(=O)N[C@@H](C)C(=O)N[C@@H](CC(N)=O)C(=O)N[C@@H](C)B3OC4C[C@@H]5C[C@@H](C5(C)C)[C@]4(C)O3)[C@@H](C)O)cc2)cc1 (some centres not stated) ({Benzoyl(4-(4-hexylphenyl))}-[Orn]TAN-X1) | 8 (≈ 9.01 µM) | 0.025 (≈ 0.0282 µM) | 2 (≈ 2.25 µM) | -9.9 | 3.5 | 87.3 | 2 (≈ 2.25 µM) | 114 | 98.6 | -1.3 | 32 (≈ 36 µM) | 11.7 | 42.9 | 8.5 | 6.3 | 70.6 | 4 (≈ 4.5 µM) | 11.7 | 20.5 | 0.017 | Activity [16]: -0.2%; MIC (Pseudomonas aeruginosa [17]): 64 µg/mL (≈ 72.1 µM); Activity [18]: 91.9%; Activity [19]: 24.9%; MIC (Escherichia coli [20]): 0.5 µg/mL (≈ 0.563 µM); Activity [21]: 1.8%
